{"source": "paper PMC4079330", "about": "(Journal of Medicinal Chemistry, 2014)", "assay_type_in_all_cases": "cell-based", "key": {"[1]": {"tested_on": "RAW 264.7 cells", "assay": "WST1 cell viability assay", "details": "concentrations up to 100 μM", "summary_of_the_method": "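Viability was read at every concentration tested in the NO assay, in RAW 264.7 cells given 20 ng/mL LPS plus a range of test compound concentrations. LC50 was taken as the concentration giving 50% cell viability. Test compound purity was above 95% by 1H NMR.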"}, "[2]": {"tested_on": "iNOS (NOS2) mRNA in RAW 264.7 cells", "assay": "Quantitative RT-PCR of iNOS mRNA, LPS", "details": "20 ng/mL LPS, 20 h, maximal decrease over tested concentrations", "summary_of_the_method": "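Quantitative real-time PCR for iNOS mRNA in RAW 264.7 cells co-incubated with 20 ng/mL LPS and a range of test compound concentrations for 20 h. Values expressed as fold change, with ligand-induced cells set to 1. Three biological replicates, each in technical duplicate, were averaged, with standard deviation as error.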"}, "[3]": {"tested_on": "iNOS protein in RAW 264.7 cells", "assay": "Western blot of iNOS protein", "details": "20 ng/mL LPS, normalized to GAPDH"}, "[4]": {"tested_on": "NF-κB activation through TLR4 in HEK 293T cells", "assay": "SEAP reporter assay, LPS", "details": "20 ng/mL LPS, concentrations up to 100 μM"}, "[5]": {"tested_on": "NF-κB activation through TLR3 in HEK 293T cells", "assay": "SEAP reporter assay, Poly I:C", "details": "2.5 μg/mL Poly I:C, concentrations up to 100 μM"}, "[6]": {"tested_on": "NF-κB signaling through tumor necrosis factor receptor (TNFR) in HEK 293T cells", "assay": "SEAP reporter assay, TNF-α", "details": "50 ng/mL TNF-α"}, "[7]": {"tested_on": "TNF-α in RAW 264.7 cells", "assay": "TNF-α ELISA", "details": "supernatant from nitric oxide plates"}}}
{"smiles": "CC(C)(C)OC(=O)N(Cc1ccco1)C(=O)c1ccc(CN2C(=O)c3ccccc3S2(=O)=O)cc1", "note": "[compound 103, tert-butyl N-(furan-2-ylmethyl)-N-{4-[(1,1,3-trioxo-2,3-dihydro-1λ^6,2-benzothiazol-2-yl)methyl]benzoyl}carbamate]", "values": [{"measurement": "cytotoxicity", "setting": "[1]", "result": "no cytotoxicity"}, {"measurement": "decrease of iNOS mRNA", "setting": "[2]", "result": "up to 67%"}, {"measurement": "iNOS protein expression", "setting": "[3]", "result": "reduces iNOS protein expression in a dose-dependent fashion"}, {"measurement": "NF-κB activation (SEAP)", "setting": "[4]", "result": "did not down-regulate NF-κB activation"}, {"measurement": "NF-κB activation (SEAP)", "setting": "[5]", "result": "did not down-regulate NF-κB activation"}, {"measurement": "NF-κB signaling (SEAP)", "setting": "[6]", "result": "unaffected"}, {"measurement": "TNF-α cytokine levels", "setting": "[7]", "result": "no change in TNF-α cytokine levels"}]}
